According to paper PMC6045394 (ACS Omega, 2017):

Legend:
[1] = test system: P. falciparum chloroquine-sensitive (3D7) strain; assay: In vitro schizonticidal activity, ELISA antiHRPII assay; assay type: cell-based, Plasmodium falciparum; conditions: for IC50: Plasmodium falciparum, 3D7, 72 h, read-out: IC50 (μM) ± SD P.f. 3D7
[2] = test system: human lung fibroblast cell line WI-26-VA4; assay: In vitro cytotoxicity test, MTT colorimetric assay; assay type: cell-based; conditions: WI26VA4, 48 h, read-out: IC50 (μM) ± SD Wi-26VA4
[3] = test system: P. falciparum chloroquine-resistant (W2) strain; assay: In vitro schizonticidal activity, ELISA antiHRPII assay; assay type: cell-based, Plasmodium falciparum; conditions: for SI (selectivity index) P.f. W2: SI = IC50 WI-26-VA4/IC50 P. falciparum strain W2
In short: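 W2 parasites grown in human erythrocytes in RPMI 1640 with human plasma, sorbitol-synchronized, plated at 0.05% parasitemia and 1.5% hematocrit. Triplicate drug dilutions for 72 h, freeze-thaw, anti-HRPII ELISA; IC50 is the mean of three assays. WI-26-VA4 fibroblasts: 1:10 serial dilutions (0.1% DMSO), 48 h, MTT read at 550 nm, triplicate. SI = fibroblast IC50 / W2 IC50.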

[4] = test system: RKO-AS45-1 human cell line; assay: Alkaline comet assay; assay type: cell-based; conditions: 17.7 μM vs 2.5 μM
[5] = test system: S. typhimurium strain TA98; assay: Ames/Salmonella mutagenicity assay; assay type: cell-based, Salmonella typhimurium; conditions: with and without metabolic activation (S9), 16.7 to 77.5 μM
In short: (§1)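 Microsuspension protocol: overnight cultures (1 × 10^9 cells/mL) concentrated 10× by centrifugation, then exposed to five concentrations (TA100 6.7–30.9 μM; TA98 16.7–77.5 μM), with or without S9, 90 min at 37 °C. Plated in histidine/biotin top agar on minimal glucose agar; his+ revertants counted after 48 h at 37 °C. DMSO negative control; MI = treated/control revertants, MI ≥ 2 mutagenic.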

[6] = test system: RKO-AS45-1 human cell line; assay: CBMN; assay type: cell-based; conditions: 2.5 to 17.7 μM
[7] = test system: S. typhimurium strain TA100; assay: Ames/Salmonella mutagenicity assay; assay type: cell-based, Salmonella typhimurium; conditions: with and without metabolic activation (S9), 6.7 to 30.9 μM
In short: as §1

With `CCN(CC)CCCC(C)Nc1ccnc2cc(Cl)ccc12` (stereo not shown) [CQ, chloroquine, reference compound] the IC50 [1] was 0.18 ± 0.05 µM, the IC50 [2] was > 100 µM and the “SI (selectivity index) P.f. W2” value [3] was >250.

For `FCCCCCCCCCCOCCCc1cccnc1` [Compound 7, 3-(3-((10-Fluorodecyl)oxy)propyl)pyridine], the “genotoxic concentration relative to IC50 against P. falciparum” value [4] was “about seven times higher”, the “induction of gene mutations (Ames)” value [5] was “not able to induce gene mutations” and the “nuclear division index (NDI)” value [6] was “None of the concentrations assessed affected the nuclear division index (NDI) values”. For the same molecule, the frequency of micronuclei ([6]; 3 h exposure) was “altered only at concentrations higher than the IC50”, the “induction of gene mutations (Ames)” value [7] was “not able to induce gene mutations” and the IC50 [1] was 2.3 ± 0.15 µM. For the same molecule, the “SI (selectivity index) P.f. 3D7” value ([1]; SI = IC50 WI-26-VA4/IC50 P. falciparum strain 3D7) was 12.2, the IC50 [2] was 28.2 ± 3.7 µM and the “increase of in vitro antimalarial activity compared to compound 5c” value ([3]; P. falciparum W2) was 5.8 fold. The “SI (selectivity index) P.f. W2” value [3] was 11.2.
